One assay has as its target T1, drHDAC10 (Danio rerio, UniProt F1QCV2).
T1 sequence (F1QCV2 1-675): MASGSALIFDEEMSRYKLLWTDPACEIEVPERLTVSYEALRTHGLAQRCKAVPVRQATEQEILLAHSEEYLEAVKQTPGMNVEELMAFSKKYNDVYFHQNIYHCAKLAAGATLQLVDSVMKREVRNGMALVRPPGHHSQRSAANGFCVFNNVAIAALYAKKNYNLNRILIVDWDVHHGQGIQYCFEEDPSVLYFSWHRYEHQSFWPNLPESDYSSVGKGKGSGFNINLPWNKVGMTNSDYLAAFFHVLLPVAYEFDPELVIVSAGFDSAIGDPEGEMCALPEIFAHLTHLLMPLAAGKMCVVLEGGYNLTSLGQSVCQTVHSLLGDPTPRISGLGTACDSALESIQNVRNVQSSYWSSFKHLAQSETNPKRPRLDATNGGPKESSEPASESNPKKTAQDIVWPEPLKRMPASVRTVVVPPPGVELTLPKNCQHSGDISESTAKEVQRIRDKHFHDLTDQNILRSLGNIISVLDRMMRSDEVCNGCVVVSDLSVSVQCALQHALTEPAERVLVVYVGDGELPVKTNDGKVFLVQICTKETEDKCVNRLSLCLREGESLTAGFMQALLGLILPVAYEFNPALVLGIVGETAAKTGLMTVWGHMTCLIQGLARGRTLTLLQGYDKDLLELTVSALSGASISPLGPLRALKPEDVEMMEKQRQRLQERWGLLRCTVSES
Briefly: Enzymatic in vitro HDAC10 inhibition assay. The assay is classed as biochemical, zebrafish. The procedure, abridged:
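Recombinant wild-type drHDAC10 (5 nM final) was preincubated 5 min with test compound at various concentrations in 20 mM HEPES pH 7.4 with 0.5 mg/mL BSA. The reaction was started with 50 µM Ac-spermidine-AMC and incubated 25 min at 25 °C. A stop solution containing 16 mM NDA derivatized the released primary amine. Fluorescence was read at λex 330 nm and λem 390 nm.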

The next assay deals with hHDAC1 (Homo sapiens, UniProt Q13547). Briefly: biochemical. It counts as biochemical. To be noted: for hHDAC1 % @1 µM: inhibitor at 1 µM; for hHDAC1 % @10 µM: inhibitor at 10 µM.
Chain of hHDAC1 (Q13547 whole entry): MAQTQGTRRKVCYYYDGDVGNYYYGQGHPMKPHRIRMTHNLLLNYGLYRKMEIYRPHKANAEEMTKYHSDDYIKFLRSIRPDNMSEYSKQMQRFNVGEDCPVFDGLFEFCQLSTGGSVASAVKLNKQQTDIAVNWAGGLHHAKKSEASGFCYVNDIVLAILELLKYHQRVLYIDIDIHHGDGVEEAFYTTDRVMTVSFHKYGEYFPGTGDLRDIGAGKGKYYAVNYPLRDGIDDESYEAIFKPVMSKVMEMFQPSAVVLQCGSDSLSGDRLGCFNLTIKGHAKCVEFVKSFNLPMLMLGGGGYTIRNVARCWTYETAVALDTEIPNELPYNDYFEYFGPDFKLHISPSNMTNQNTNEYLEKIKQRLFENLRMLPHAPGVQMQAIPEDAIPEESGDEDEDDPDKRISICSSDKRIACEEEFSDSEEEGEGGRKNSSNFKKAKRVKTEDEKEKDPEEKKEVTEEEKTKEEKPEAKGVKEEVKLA
The target of the next assay is T2, hHDAC6 (Homo sapiens, UniProt Q9UBN7).
T2 sequence (Q9UBN7 1-1215): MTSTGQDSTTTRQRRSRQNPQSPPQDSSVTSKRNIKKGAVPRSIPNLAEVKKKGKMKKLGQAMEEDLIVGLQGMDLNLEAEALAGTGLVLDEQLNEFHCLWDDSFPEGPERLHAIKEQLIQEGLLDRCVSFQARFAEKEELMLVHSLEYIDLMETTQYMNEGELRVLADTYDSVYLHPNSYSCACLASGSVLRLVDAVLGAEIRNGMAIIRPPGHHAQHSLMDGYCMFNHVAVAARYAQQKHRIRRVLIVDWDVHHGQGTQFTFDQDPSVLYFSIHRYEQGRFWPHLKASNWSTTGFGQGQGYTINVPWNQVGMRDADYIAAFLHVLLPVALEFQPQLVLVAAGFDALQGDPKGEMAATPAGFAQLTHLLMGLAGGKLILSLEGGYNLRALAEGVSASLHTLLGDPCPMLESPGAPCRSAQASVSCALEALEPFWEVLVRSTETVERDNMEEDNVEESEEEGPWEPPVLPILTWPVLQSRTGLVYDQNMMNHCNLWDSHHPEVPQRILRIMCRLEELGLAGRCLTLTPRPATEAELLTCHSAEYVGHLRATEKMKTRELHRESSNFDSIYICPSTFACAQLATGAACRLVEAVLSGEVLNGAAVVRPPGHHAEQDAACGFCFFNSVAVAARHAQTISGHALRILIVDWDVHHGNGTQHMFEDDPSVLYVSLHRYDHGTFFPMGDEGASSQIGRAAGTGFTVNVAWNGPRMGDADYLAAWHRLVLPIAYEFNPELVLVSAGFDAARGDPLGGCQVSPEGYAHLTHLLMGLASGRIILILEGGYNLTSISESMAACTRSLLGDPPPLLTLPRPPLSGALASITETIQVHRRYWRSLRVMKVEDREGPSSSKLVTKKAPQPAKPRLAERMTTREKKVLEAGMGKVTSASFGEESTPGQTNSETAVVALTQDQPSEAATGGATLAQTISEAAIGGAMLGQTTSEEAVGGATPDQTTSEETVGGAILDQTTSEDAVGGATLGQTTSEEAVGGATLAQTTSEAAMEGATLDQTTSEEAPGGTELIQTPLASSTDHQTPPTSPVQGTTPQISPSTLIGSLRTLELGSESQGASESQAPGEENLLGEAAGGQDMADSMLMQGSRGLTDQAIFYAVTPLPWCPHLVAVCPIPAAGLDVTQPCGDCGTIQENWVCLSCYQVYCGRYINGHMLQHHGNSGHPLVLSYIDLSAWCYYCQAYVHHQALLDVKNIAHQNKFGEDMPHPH
The assay can be described thus: biochemical.

The next assay has as its target T3, hHDAC8 (Homo sapiens, UniProt Q9BY41).
T3 sequence (Q9BY41 1-377): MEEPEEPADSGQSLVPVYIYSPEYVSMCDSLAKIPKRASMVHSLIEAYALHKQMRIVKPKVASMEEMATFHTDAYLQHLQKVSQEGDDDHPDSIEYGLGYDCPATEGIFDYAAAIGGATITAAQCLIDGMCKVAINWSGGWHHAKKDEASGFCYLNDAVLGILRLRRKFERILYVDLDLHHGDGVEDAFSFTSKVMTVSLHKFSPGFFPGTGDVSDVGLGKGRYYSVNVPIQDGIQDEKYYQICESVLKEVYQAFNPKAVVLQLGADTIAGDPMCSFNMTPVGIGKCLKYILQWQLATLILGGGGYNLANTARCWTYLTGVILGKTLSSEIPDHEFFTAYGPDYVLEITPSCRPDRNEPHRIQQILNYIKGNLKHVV
The assay can be described thus: biochemical. To be noted: for hHDAC8 % @1 µM: inhibitor at 1 µM; for hHDAC8 % @10 µM: inhibitor at 10 µM. It counts as biochemical.

A further assay deals with SK-MEL (melanoma). Briefly: Cytotoxicity, WST-8 cell viability. The assay is classed as cell-based, human. To be noted: Homo sapiens, 48 h, read-out: Cancer cell lines IC50 SK-MEL. The procedure, abridged: (§1)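 Cells were seeded at 10,000 cells/well and grown for 24 h. Test compounds were dissolved in DMSO, diluted in medium and added at 80, 40, 20 and 10 µM. Cells were then incubated for 48 h. Viability was read with WST-8 plus 1-methoxy PMS as formazan absorbance at 450 nm. Controls were doxorubicin (positive) and 0.25% DMSO (vehicle). IC50 came from concentration-response curves, mean ± SD (n = 3).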

For the next assay, the system named is KB (epidermal carcinoma). The assay can be described thus: Cytotoxicity, WST-8 cell viability. To be noted: Homo sapiens, 48 h, read-out: Cancer cell lines IC50 KB. It counts as cell-based, human. In short, it runs like this: as §1
The subject of assay [1] is BT-549 (breast carcinoma). Briefly: Cytotoxicity, WST-8 cell viability. It counts as cell-based, human. To be noted: Homo sapiens, BT-549, 48 h, read-out: Cancer cell lines IC50 BT-549. In short, it runs like this:
as §1
For orientation: Tetrazolium dyes change colour on reduction, which living cells bring about.

For assay [2], the system named is SK-OV-3 (ovarian carcinoma). Briefly: Cytotoxicity, WST-8 cell viability. To be noted: Homo sapiens, SK-OV-3, 48 h, read-out: Cancer cell lines IC50 SK-OV-3. It counts as cell-based, human. The procedure, abridged: as §1
Another assay deals with Vero kidney cells. The assay can be described thus: Cytotoxicity, WST-8 cell viability, non-cancer kidney cells. The assay is classed as cell-based. To be noted: Chlorocebus sabaeus, Vero, 48 h, read-out: Kidney cells IC50 Vero. The procedure, abridged:
as §1

Where two headings read alike, the source gives them in different places.

As for `O=C(NO)c1ccc(CNCc2c[nH]c3ccccc23)cc1` [Compound 2a, 4-((((1H-indol-3-yl)methyl)amino)methyl)-N-hydroxybenzamide], the IC50 is 0.41 ± 0.02 nM at drHDAC10; 4.5 ± 0.2 µM on hHDAC1; 37 ± 2 nM on hHDAC6; 350 ± 20 nM against hHDAC8; over 80 µM with SK-MEL (melanoma); 72.8 ± 2.4 µM with KB (epidermal carcinoma). Besides, the 50% inhibitory concentration (IC50) was over 80 µM in [1], 61 ± 14.4 µM in assay [2] and 62.6 ± 2.39 µM in the assay on Vero kidney cells. Further, the “selectivity of HDAC10 over HDAC6” value on drHDAC10 (ratio of HDAC6 to HDAC10 IC50) was “approximately 90 fold”.
Take `O=C(NO)c1ccc(N2CCN(Cc3c[nH]c4ccccc34)CC2)cc1` [Compound 2b, 4-(4-((1H-indol-3-yl)methyl)piperazin-1-yl)-N-hydroxybenzamide]: the concentration for half-maximal inhibition (IC50) against drHDAC10 was 2 ± 0.1 nM; against hHDAC6, 73 ± 3 nM; on hHDAC8, 74 ± 6 nM; with SK-MEL (melanoma), 26 ± 3.62 µM; in the assay with KB (epidermal carcinoma), 12.1 ± 1.41 µM; in assay [1], 16.8 ± 3.63 µM. For the same compound, the half-inhibitory concentration (IC50) was 11.4 ± 4.04 µM in assay [2] and 5.99 ± 0.4 µM in the assay with Vero kidney cells. Moreover, the “hHDAC1 % @1 µM” value on hHDAC1 is 48.4%. Moreover, at hHDAC1, the “hHDAC1 % @10 µM” value turned out to be 90.6%.
For the compound `Cc1ccc(S(=O)(=O)n2cc(CNc3ccc(C(=O)NO)cc3)c3ccccc32)cc1` [Compound 2d, N-hydroxy-4-(((1-tosyl-1H-indol-3-yl)methyl)amino)benzamide], the IC50 against drHDAC10 came to 290 ± 60 nM; against hHDAC6, 53 ± 5 nM; with SK-MEL (melanoma), 8.38 ± 2.11 µM; in the assay with KB (epidermal carcinoma) it was 13.3 ± 0.33 µM; in assay [1], 11.4 ± 0.16 µM; in assay [2], 12.6 ± 0.98 µM. The IC50 in the assay with Vero kidney cells came out at 50.5 ± 9.74 µM. Besides, the “hHDAC1 % @1 µM” value on hHDAC1 came to 1.3%. Besides, the “hHDAC1 % @10 µM” value at hHDAC1 was 38.9%. The “hHDAC8 % @1 µM” value on hHDAC8 was 49.2%. For the same compound, on hHDAC8, the “hHDAC8 % @10 µM” value came to 98.9%.
For `Cc1ccc(S(=O)(=O)n2cc(CN3CCN(c4ccc(C(=O)NO)cc4)CC3)c3ccccc32)cc1` [Compound 2e, N-hydroxy-4-(4-((1-tosyl-1H-indol-3-yl)methyl)piperazin-1-yl)benzamide], the half-inhibitory concentration (IC50) at drHDAC10 stood at 75 ± 12 nM; in the assay with SK-MEL (melanoma) it was 8.82 ± 0.7 µM; with KB (epidermal carcinoma), 10 ± 0.7 µM; in assay [1], 9.71 ± 0.28 µM; in assay [2], 8.62 ± 0.42 µM; in the assay with Vero kidney cells, 13.2 ± 1.82 µM. The “decrease in HDAC10 activity compared to unsubstituted counterpart compound 2b” value on drHDAC10 (tosyl analogue vs compound 2b) was about 38 fold. The “hHDAC1 % @1 µM” value on hHDAC1 is 7.3%. Further, the “hHDAC1 % @10 µM” value on hHDAC1 is recorded as 67.2%. The “hHDAC6 % @1 µM” value on hHDAC6 (inhibitor at 1 µM) amounted to 35.3%. The “hHDAC6 % @10 µM” value on hHDAC6 (inhibitor at 10 µM) came to 95%. The “hHDAC8 % @1 µM” value on hHDAC8 is listed as 26.9%. In addition, the “hHDAC8 % @10 µM” value on hHDAC8 is on record as 87.9%.
Turning to `O=C(NO)c1ccc(NCc2cnc3ccccc3c2)cc1` [Compound 2f, N-hydroxy-4-((quinolin-3-ylmethyl)amino)benzamide], the half-inhibitory concentration (IC50) is 110 ± 10 nM against drHDAC10; 2.5 ± 0.3 nM against hHDAC6; 210 ± 10 nM against hHDAC8; 15.2 ± 1.21 µM in the assay with SK-MEL (melanoma); 9.72 ± 0.73 µM in the assay on KB (epidermal carcinoma); 14.8 ± 2.65 µM in assay [1]. Also, the half-maximal inhibitory concentration (IC50) in [2] is 10.9 ± 2.89 µM; in the assay on Vero kidney cells it was 3.92 ± 0.24 µM.
Consider `O=C(NO)c1ccc(N2CCN(Cc3cnc4ccccc4c3)CC2)cc1` [Compound 2g, N-hydroxy-4-{4-[(quinolin-3-yl)methyl]piperazin-1-yl}benzamide], for which the IC50 at drHDAC10 (read-out: IC50 drHDAC10 ± SD, zebrafish HDAC10, recombinant wild type) was 11 ± 1 nM; on hHDAC6 (read-out: hHDAC6 IC50, recombinant human HDAC6) it was 130 ± 10 nM; on hHDAC8 (read-out: hHDAC8 IC50, recombinant human HDAC8) it was 300 ± 20 nM; with SK-MEL (melanoma), over 69 µM; in the assay with KB (epidermal carcinoma), over 69 µM; in assay [1], over 69 µM. Further, the 50% inhibitory concentration (IC50) in assay [2] was over 69 µM; in the assay on Vero kidney cells, 51 ± 1.95 µM. Also, the “hHDAC1 % @1 µM” value at hHDAC1 is listed as 32.1%. For the same compound, the “hHDAC1 % @10 µM” value on hHDAC1 is 79.4%.
With `COc1cccc2c1C(=O)c1c(O)c3c(c(O)c1C2=O)C[C@@](O)(C(=O)CO)C[C@@H]3O[C@H]1C[C@H](N)[C@H](O)[C@H](C)O1` [Doxorubicin, reference compound], the IC50 with SK-MEL (melanoma) was 2.52 µM; in the assay on KB (epidermal carcinoma), 2.3 µM; in assay [1], 3.44 µM; in assay [2], 2.01 µM; in the assay with Vero kidney cells, over 11 µM.
Turning to `CN1CCc2c(c3ccccc3n2Cc2ccc(C(=O)NO)cc2)C1` [Tubastatin A, reference compound], the 50% inhibitory concentration (IC50) against drHDAC10 worked out at 50 ± 3 nM. On hHDAC1, the “hHDAC1 % @1 µM” value is listed as 7.6% and the “hHDAC1 % @10 µM” value was found to be 29.9%. Besides, at hHDAC8, the “hHDAC8 % @1 µM” value was 46.4% and the “hHDAC8 % @10 µM” value is reported as 84%.

In general, IC50 refers to the concentration that gives 50% inhibition.

These data come from publication PMC12475083 (Scientific Reports, 2025).
